Experimental data pooled from the literature.
Each line is one published result; the experiments were not run side by side.

Compound | cell line | read-out | method | tested at | time | endpoint | value
CCOC(=O)c1nn(-c2cccc(Cl)c2)/c(=N/N=C(\C)c2ccc(NC(=O)c3ccc(Cl)cc3)cc2)s1 | HepG2 | cell growth or viability | MTT | 1.25 µM | – | viability | 2.59%
Cc1sc2c(c1C)C(c1ccc(Cl)cc1)=N[C@@H](CC(=O)NCCCCCCCCNC(=O)COc1cccc3c1C(=O)N(C1CCC(=O)NC1=O)C3=O)c1nnc(C)n1-2 (some centres unmarked) | Ramos | cell growth or viability | ATP luminescence | – | 72 h | IC50 | 0.012 µM
CC(C)(C)c1cnc(CSc2cnc(NC(=O)C3CCN(CCCCCCCSc4cccc5c4C(=O)N(C4CCC(=O)NC4=O)C5=O)CC3)s2)o1 (centres unmarked) | HH | cell growth or viability | CCK-8 | 50 nM | – | viability | 96%
CN(C)C1CCCN(C(=O)/C=C/c2nn(CC3CCCC3)c3ncnc(N)c23)C1 (centres unmarked) | OE33 | cell growth or viability | resazurin | – | 5 days | EC50 | > 30 µM
O=C(Nc1ccc(C(F)(F)F)cc1)Nc1cccc(Br)c1 | LAD2 | degranulation | – | – | – | IC50 | 1.24 µM
CC(=NNC(=O)c1cccnc1)c1ccc(Nc2nnc(-c3ccc(Cl)cc3)c3ccccc23)cc1 | HepG2 | cell growth or viability | MTT | 1.25 µM | – | cell death | 88.1%
CC(C)(C)c1cnc(CSc2cnc(NC(=O)C3CCN(CCCCCCCCSc4cccc5c4C(=O)N(C4CCC(=O)NC4=O)C5=O)CC3)s2)o1 (centres unmarked) | HH | cell growth or viability | CCK-8 | 0.2 µM | – | viability | 10.7%
CC(=O)c1nn(-c2ccccc2Cl)/c(=N/N=C(\C)c2ccc(NC(=O)c3ccccc3)cc2)s1 | HepG2 | cell growth or viability | MTT | 0.625 µM | – | viability | 5.95%
CC(=NNC(=S)Nc1ccccc1)c1ccc(Nc2nnc(-c3ccc(Cl)cc3)c3ccccc23)cc1 | HepG2 | cell growth or viability | MTT | 10 µM | – | cell death | 95.7%
CC(C)OC(=O)C(n1cccn1)n1cccn1 | A-431 | cell growth or viability | MTT | – | 72 h | IC50 | > 50 µM
Nc1ncnc2c1c(/C=C/C(=O)N1CCOCC1)nn2CC1CCCC1 | OE33 | cell growth or viability | resazurin | – | 5 days | EC50 | > 30 µM
CC(=NNC(=O)c1ccncc1)c1ccc(Nc2nnc(-c3ccc(Cl)cc3)c3ccccc23)cc1 | HepG2 | cell growth or viability | MTT | 0.312 µM | – | cell death | 64.7%
CC(C)(C)c1cnc(CSc2cnc(NC(=O)C3CCN(CCCCCCCCSc4cccc5c4CN(C4CCC(=O)NC4=O)C5=O)CC3)s2)o1 (centres unmarked) | HH | cell growth or viability | CCK-8 | 0.2 µM | – | viability | 0%
CNc1ncc2c(/C=C/C(=O)N3CCC(OC)CC3)nn(CC(C)(C)C)c2n1 | OE33 | cell growth or viability | resazurin | – | 5 days | EC50 | > 30 µM
O=C(Nc1ccccc1)Nc1ccc(Oc2nnc(-c3ccc(Cl)cc3)c3ccccc23)cc1 | HepG2 | cell growth or viability | MTT | 0.625 µM | – | cell death | 94.7%
CNc1ncc2c(/C=C/C(=O)N3CCC(OC)CC3)nn(CC3CCCC3)c2n1 | OE33 | cell growth or viability | resazurin | – | 5 days | EC50 | 6.72 µM

Compound | cell line | read-out | method | tested at | time | endpoint | value
CC(=O)Nc1ccc(Oc2nnc(-c3ccc(Cl)cc3)c3ccccc23)cc1 | HepG2 | cell growth or viability | MTT | 1.25 µM | – | cell death | 92.9%
C=CC(=O)NC1CCN(c2ncc3ncnc(Nc4ccc(Oc5ccc6c(c5)ncn6C)c(C)c4)c3n2)CC1 | DMS-273 | cell growth or viability | – | – | – | EC50 | 0.338 µM
CCOC(=O)c1nn(-c2cccc(Cl)c2)/c(=N/N=C(\C)c2ccc(NC(=O)c3ccccc3)cc2)s1 | HepG2 | cell growth or viability | MTT | 1.25 µM | – | viability | 2.72%
O=C(Nc1ccc(Oc2nnc(-c3ccc(Cl)cc3)c3ccccc23)cc1)c1cccc([N+](=O)[O-])c1 | HepG2 | cell growth or viability | MTT | 2.5 µM | – | cell death | 96.4%
O=C(Nc1ccccc1)Nc1ccc(C(F)(F)F)cc1 | LAD2 | degranulation | – | – | – | IC50 | 8.31 µM
CNc1ncc2c(/C=C/C(=O)N3CCCC3)nn(CC3CCCC3)c2n1 | OE33 | cell growth or viability | resazurin | – | 5 days | EC50 | > 30 µM
CC(C)(C)c1cnc(CSc2cnc(NC(=O)C3CCN(C(=O)CCCSc4cccc5c4C(=O)N(C4CCC(=O)NC4=O)C5=O)CC3)s2)o1 (centres unmarked) | HH | cell growth or viability | CCK-8 | 0.5 µM | – | viability | 17.8%
CNc1ncc2c(/C=C/C(=O)N3CCC(COC)CC3)nn(Cc3cccc(C)c3)c2n1 | OE33 | cell growth or viability | resazurin | – | 5 days | EC50 | > 30 µM
O=C(Nc1ccccc1)Nc1cc(Br)cc(C(F)(F)F)c1 | LAD2 | degranulation | – | – | – | IC50 | 8.01 µM
CC1CCN(C(=O)/C=C/c2nn(CC3CCCC3)c3ncnc(N)c23)CC1 | OE33 | cell growth or viability | resazurin | – | 5 days | EC50 | > 30 µM
CC(C)(C)c1cnc(CSc2cnc(NC(=O)C3CCN(CCCCSc4cccc5c4C(=O)N(C4CCC(=O)NC4=O)C5=O)CC3)s2)o1 (centres unmarked) | HH | cell growth or viability | CCK-8 | 0.15 µM | – | viability | 36.9%
CC(=O)c1nn(-c2ccc(C)cc2)/c(=N/N=C(\C)c2ccc(NC(=O)c3ccccc3)cc2)s1 | HepG2 | cell growth or viability | MTT | 0.312 µM | – | viability | 5.09%
CC(C)(C)c1cnc(CSc2cnc(NC(=O)C3CCN(C(=O)COCCOCCSc4cccc5c4C(=O)N(C4CCC(=O)NC4=O)C5=O)CC3)s2)o1 (centres unmarked) | HH | cell growth or viability | CCK-8 | 1 µM | – | viability | 7.67%
O=C(Nc1ccc(C(F)(F)F)cc1)Nc1cccc([N+](=O)[O-])c1 | LAD2 | degranulation | – | – | – | IC50 | 0.37 µM
CC(=NNC(=O)c1ccccc1Br)c1ccc(Nc2nnc(-c3ccc(Cl)cc3)c3ccccc23)cc1 | HepG2 | cell growth or viability | MTT | 5 µM | – | cell death | 95.6%
COC(=O)/C=C/c1nn(CC2CCCC2)c2ncnc(N)c12 | OE33 | cell growth or viability | resazurin | – | 5 days | EC50 | > 30 µM
